Reference: PubChem BioAssay AID504490 (NMMLSC, 2011)
Out of some 340,000 compounds screened, about 1,100 (0.32%) were called active.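 How the source made its calls: active means inhibition above a set limit, near 3 SD of compounds lacking own fluorescence (cut at about 54% in these data); inactive means the rest.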 This excerpt belongs to a sample that is enriched for actives.

Test system: beta-arrestin 1 C-terminal peptide binding to AP2 beta2-adaptin appendage (human)
Test: inhibitors of beta-arrestin/AP2 binding, primary screen, biochemical, GPCR trafficking, flow cytometry (AID 504490);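 further: plate controls were DMSO wells for no effect and 5 µM unlabelled arrestin peptide for full effect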
Conditions: FITC-arrestin peptide / GST-AP2 beads, at 10 µM, hits give high values, AP2 beta2 appendage carries R879A mutation
Summary of the method: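 Measured by: flow cytometry, FL1 (488/535 nm); Material: AP2 appendage R879A on GSH beads; Evaluation: percent response; Timing: pre-incubation 12 min, peptide binding 1 h, room temperature; Also added: 50 nM FITC-arrestin peptide; Medium: PBS with 0.05% Tween 20 and 0.1% BSA.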

inhibition, inactive:
O=C(CSc1nnc(COc2ccc(Cl)cc2)n1Cc1ccco1)N1CCNC1=O -11.3%
Clc1cc(-c2ccc(/C=N/n3cnnc3)o2)ccc1Br 1.32%
O=C(O)c1ccccc1NC(=S)NC(NC(=O)c1ccccc1[N+](=O)[O-])C(Cl)(Cl)Cl (centres undefined) 0.7%
COc1ccc(C2(CNC(=O)C(c3ccccc3)c3ccccc3)CCOCC2)cc1OC -2.16%
O=C(NNC(=O)C1C2CCC(C2)C1C(=O)O)c1ccc(Cl)cc1 (centres undefined) 10.1%
CCc1ccc(N(CC(=O)Nc2sc3c(c2C(=O)OC)CCCC3)S(C)(=O)=O)cc1 -5.8%
Cc1ccc(N(Cc2ccc(C(=O)Nc3ccccc3C(=O)NCc3ccco3)cc2)S(C)(=O)=O)cc1C -0.75%
Cc1noc(C)c1CSc1nnc2ccc3ccccc3n12 -1.44%
O=C(CCNC(=O)c1ccccc1Cl)NCc1ccco1 -2.42%
CN1CCN(S(=O)(=O)c2ccc(NC(=O)C3CCCO3)cc2)CC1 (centres undefined) -5.38%
O=C(COc1ccc(F)cc1Br)NCC1COc2ccccc2O1 (centres undefined) 0.24%
Brc1ccccc1C1N=C(c2ccccc2)NO1 (centres undefined) -3.82%
CCOC(=O)N1CCN(C(=O)C(C)NC(=O)c2ccco2)CC1 (centres undefined) 47.5%
Cc1ccc(N2C(=O)C(NC(=O)c3c(F)cccc3F)(C(F)(F)F)C3=C2CC(C)(C)CC3=O)cc1 (centres undefined) 11.2%
O=C(Cc1cccs1)Nc1nnc(SCc2ccc(F)cc2)s1 0.35%
C/C(Cl)=C\Cn1c(Nc2cccc(C)c2)nc2c1c(=O)n(C)c(=O)n2C -6.48%
Cc1cccc(C(=O)OC(C)CN2CCCC2)c1 (centres undefined) 14.8%
CCc1noc(C)c1C(=O)N1CCCC(N2CCN(c3ccc(F)cc3)CC2)C1 (centres undefined) 7.14%
CN1CCN(c2ccc(NC(=O)c3cc(Cl)c4c(c3)OCCO4)cc2)CC1 30.2%
Cc1cccc(N2CCN(c3ccc(NC(=O)/C=C\C(=O)O)cc3)CC2)c1 15.9%
COc1cccc(CNC(=O)C2CC(=O)N(C3CCCCCCC3)C2)c1 (centres undefined) -10.2%
CCCCN(C(=O)CSCc1ccc(C)cc1)c1c(N)n(Cc2ccccc2)c(=O)[nH]c1=O -0.62%
CSCC[C@H](NC(=O)N1CCn2c1nc1ccccc12)C(=O)NC1CCCCC1 -6.82%
CCCCN(CC)CCNC(=O)CCNC(=O)Cn1ccc2ccccc2c1=O 1.19%
COC(=O)c1ccc(CSc2nc3ccccc3c(=O)n2-c2cccc(OC)c2)o1 5.8%
CCc1cccc2c(C=C(C#N)C#N)cn(CC(=O)N3CCCCC3)c12 9.35%
Cc1ccc(S(=O)(=O)N2CCN(C(=O)Cn3c(=O)cnc4ccccc43)CC2)c(C)c1 -13.3%
CCOc1ccc(/C=N/OCC(=O)NCc2cccs2)cc1 -13.4%
CC(Oc1ccccc1)C(=O)Nc1c2c(nn1-c1ccccc1)CS(=O)C2 (centres undefined) 4.67%
O=C(CN1C(=O)NC2(CCCCCC2)C1=O)NCc1ccc(F)cc1 13.2%
Cc1ccc(S(=O)(=O)N2CCN(C(=O)N3CCOCC3)CC2)c(C)c1 17.1%
Cc1cc(/C=C2\SC(=Nc3ccc(N4CCOCC4)cc3)N(C)C2=O)c(C)n1-c1cccnc1 -3.18%
CN(C)c1ccc(C2N(C)C(=O)c3ccccc3N2C)cc1 (centres undefined) -7.07%
CC(=O)Nc1ccc(NC(=O)CN2C(=O)COc3ccc(S(=O)(=O)N4CCCCC4)cc32)cc1 -9.58%
N#CCSc1nn(-c2ccc(F)cc2)c(=S)s1 1.03%
CN(CCCC(=O)Nc1nccs1)S(=O)(=O)c1ccc(Cl)cc1 -5.07%
CCOc1ccccc1OCC(=O)Nc1ccccc1C(=O)NC1CC1 -8.99%
CC1CCN(C(=O)COC(=O)c2cc(=O)[nH]c3ccccc23)CC1 -3.58%
CC(C)Cn1c(N)c(C(=O)COC(=O)CN2C(=O)C3CC=CCC3C2=O)c(=O)n(C)c1=O (centres undefined) 1.01%
CN(CCc1cn[nH]c1)C(=O)CC1C(=O)NCCN1Cc1cccc(Oc2ccccc2)c1 (centres undefined) 9%
CCc1ccccc1OCC(=O)Nc1ccc(C)c(S(=O)(=O)N2CCCCCC2)c1 10.8%
Cc1cccc(NC(=O)C2CCCN(C(=O)Nc3ccc(F)cc3)C2)c1C (centres undefined) 25%
COc1cccc(OCC(O)CNC(=O)c2oc3c(C)c(C)ccc3c2C)c1 (centres undefined) 2.32%
O=C(Nc1ccccc1)N1CCN(C2c3ccccc3-c3ccccc32)CC1 -3.43%
OCCN1CCOCCOCCN(CCO)CCN(CCO)CC1 -4.2%
COc1ccc(C2NC(=O)c3ccccc3N2)cc1 (centres undefined) 26.1%
CC(=O)N1C(=O)/C(=C2\SC(=S)N(NC(=O)c3ccc(O)cc3)C2=O)c2ccccc21 7.23%
CC(C)(C)c1cnnn1-c1ccc([N+](=O)[O-])cc1 -1.38%
CCCCNC(=O)C1CCC(=O)N1CCc1ccccc1 (centres undefined) -2.64%
COc1ccc(Cc2nnc(SCC(=O)c3cccc([N+](=O)[O-])c3)n2C)cc1 7.36%
NS(=O)(=O)c1ccc(CNC(=O)c2cccc(Oc3ccccc3)c2)cc1 10.4%
COc1cccc(C(=O)n2ccc(-c3cccs3)n2)c1 4.99%
CCOc1ccc(/C=C2\SC(=S)N(NC(=O)c3ccncc3)C2=O)cc1OC 18.7%
Cc1ccc2[nH]cc(CCNC(=O)c3ccc([N+](=O)[O-])cc3)c2c1 5.19%
O=C(CNC(=O)c1ccc(Br)o1)Nc1ccccc1 7.78%
O=C(NCc1ccco1)c1cc2sccc2n1Cc1ccc(F)cc1 1.12%
CCC(C)NC(=O)C1CCC(=O)N1Cc1ccc(C)cc1 (centres undefined) 3.49%
CC(NC(=O)C(=O)N/N=C/c1ccc(Cl)cc1)c1ccccc1 (centres undefined) 6.57%
Cc1cc(NC(=O)CCS(=O)(=O)c2ccc(F)cc2)no1 -7.97%
CC(NC(=O)COC(=O)c1cc(=O)[nH]c2ccccc12)c1ccccc1 (centres undefined) 11.9%
CCNc1c(NS(=O)(=O)c2ccc(C3CCCCC3)cc2)c(=O)oc2ccccc12 27.9%
Cc1ccc(S/C(=N\S(=O)(=O)c2ccc(Cl)cc2)c2ccccc2)cc1 2.53%
CCOc1ccc(-n2c(SCC(N)=O)nnc2-c2ccco2)cc1 -5.91%
Cc1coc2c(O)cc3c(c12)OC1(N2CCCCC2)C(=O)NCCCC31 (centres undefined) 9.81%
CCCn1c(O)c(CN2CCCC(C)C2)c(C)c(C#N)c1=O (centres undefined) 11.7%
CC(=O)c1cccc(NC(=O)[C@@H](NC(N)=O)C(C)C)c1 15.6%
COc1cccc(/C=C2/SC(=S)N(CC(=O)NC3C=CS(=O)(=O)C3)C2=O)c1 (centres undefined) -14%
NS(=O)(=O)c1ccc2nc(NC(=O)CS(=O)(=O)c3ccc(F)cc3)sc2c1 3.77%
CCN(CC(=O)NCc1ccco1)S(=O)(=O)c1ccc(F)cc1 24.4%
Cc1ccc(-c2cccc([C@H]3[C@@H]4C=CC[C@@H](C)[C@@H]4C(=O)N3Cc3ccccc3)c2)cc1 -6.59%
CCc1cccc(C)c1NC(=S)N(CCCN1CCN(C)CC1)Cc1cccs1 -5.26%
COc1ccc(CNCCCn2cnc3c(OCc4ccccc4)ncnc32)cc1 3.96%

inhibition, active:
CCOc1ccc(C(=O)NC2CCN(CC(=O)NCc3cccs3)CC2)cc1 54.6%
Cc1ccc(S(=O)(=O)/N=C(/Nc2ccccn2)c2ccc(Cl)cc2)cc1 70.7%
CC(C)c1nnc(NC(=O)CCC(=O)N2CCN(c3cccc(Cl)c3)CC2)s1 59.1%
Cc1ccc(CNC(=O)C2CC(=O)N(C3CCCCCCC3)C2)cc1 (centres undefined) 93.8%
COc1cccc(-n2c(SCC(=O)c3c[nH]c4ccccc34)nc3ccccc3c2=O)c1 105%
CC(C)(C)c1ccc(C(=O)NCCn2c(N)c(C#N)c3nc4ccccc4nc32)cc1 94.7%
COCCNC(=O)Nc1ccc2nc(-c3ccco3)c(-c3ccco3)nc2c1 68%
Oc1ccc(C2Nc3cccc4cccc(c34)N2)cc1 56.2%
CC(NC(=O)c1cc2cc(Cl)ccc2oc1=N)c1ccccc1 (centres undefined) 56%
Cc1ccc(S(=O)(=O)N2CCCCC2)cc1NC(=O)c1cccnc1 65.4%
CCC(C(=O)OC)n1cnc2c(oc3ccccc32)c1=O (centres undefined) 54.6%
CN(C)c1ccc(Nc2c3c4c(cccc4n(C)c2=O)C(=O)c2ccccc2-3)cc1 63.5%
CC(C)C[C@H](NC(=O)N1CCn2c1nc1ccccc12)C(=O)NC1CC1 60.8%
COc1cc2c(cc1OC)CN(C(=O)c1cc(=O)c3ccccc3o1)CC2 82.5%
Cc1cc(C)cc(Oc2nc3c(C)cccn3c(=O)c2/C=C(\C#N)C(=O)NC2CCS(=O)(=O)C2)c1 (centres undefined) 77.2%
O=C1C(Cl)=C(Oc2ccccc2)C(=O)c2ccccc21 55.1%
CN(C)c1ccc(NC(=O)c2ccncc2)c2ccccc12 57.2%
